Experimental data reported in ChEMBL document CHEMBL6074625, “Thiazolidine-2,4-dione hybrids as dual alpha-amylase and alpha-glucosidase inhibitors: design, synthesis, in vitro and in vivo anti-diabetic evaluation” (RSC Med Chem, 2024).

Tests used:
[1] = Inhibition of porcine pancreatic alpha-amylase using starch as substrate preincubated for 10 min followed by substrate addition and measured after 20 min by absorbance based analysis; set-up: species or system Sus scrofa
Method in brief: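 Porcine α-amylase (1 U mL⁻¹) pre-incubated with compound 10 min at 25 °C in phosphate buffer pH 6.8. 1% starch added, then 15 min at 37.5 ± 2 °C. Quenched with DNS reagent, heated 70 °C 20 min, diluted with buffer, A540 read, in triplicate. Final concentrations 100–1 μM from DMSO dilutions; IC50 from a linear fit of % inhibition at y = 50.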

PANC-1 [2] = experiment: Cytotoxicity against human PANC-1 cells assessed as inhibition of cell viability at upto 100 uM incubated for 24 hrs by MTT assay; format: toxicity, cell-based; conditions: panc-1, 24 h
Method in brief: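 PANC-1 cells seeded at 9 × 10³ per well, triplicate, 24 h at 37 °C, 5% CO₂. Treated with 5, 10, 20, 40, 60, 80 and 100 μM for another day. MTT (5 mg mL⁻¹ stock) 3 h at 37 °C, plates centrifuged, formazan dissolved in DMSO 30 min dark, A570. Viability compared by one-way ANOVA with Tukey test.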

PANC-1 [3] = experiment: Antioxidant activity in human PANC-1 cells assessed as decrease in high glucose induced ROS production by measuring minimum fractional index at 5 uM incubated for 24 hrs by DCFDA-staining based flow cytometry analysis; format: functional
Method in brief: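 PANC-1 cells (1 × 10⁵/well) grown 24 h at 37 °C, 5% CO₂, then pre-treated 1 h with 5 μM compound. Exposed to glucose (stated 10 μM) for 23 h. Stained with 10 μM DCFH-DA for 30 min at 37 °C, rinsed, and ROS read by flow cytometry as DCFDA/FITC mean fluorescence intensity.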

[4] = molecular target: alpha-glucosidase (Saccharomyces cerevisiae); experiment: Inhibition of Saccharomyces cerevisiae alpha-glucosidase using 4-nitrophenyl-alpha-D-glucopyranoside as substrate incubated with compound for 15 to 20 min by absorbance based analysis
Rattus norvegicus [5] = experiment: Antioxidant activity in fasted STZ-induced diabetic Wistar rat model assessed as increase in high glucose induced ROS production in pancreas by measuring minimum fractional index at 10 mg/kg, po administration for 21 days; format: functional; conditions: time 21 day
Method in brief: (§1)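 Rat pancreas mashed through a 70 μm strainer in FACS buffer. Processed by centrifugation (300 × g and 800 × g, 21 °C), 42% Percoll and 5 min RBC lysis. Cells washed, stained with DCFH-DA, and ROS read on a flow cytometer.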

Rattus norvegicus [6] = experiment: Antioxidant activity in fasted STZ-induced diabetic Wistar rat model assessed as decrease in high glucose induced ROS production in pancreas by measuring minimum fractional index at 10 mg/kg, po administration for 21 days in presence of pioglitazone days and measured on day 35; format: functional; conditions: time 21 day; method in brief: as §1
Rattus norvegicus [7] = species: Rattus norvegicus; experiment: (§2) Anti-diabetic activity in high glucose induced alpha-amylase expression in fasted STZ-induced diabetic Wistar rat model assessed as alpha- glucosidase level in pancreas by measuring minimum fractional index in presence of pioglitazone incubated for 23 hrs and measured after 24 hrs by flow cytometric analysis (reference value: 3063 +/- 149.2); format: functional
Rattus norvegicus [8] = species: Rattus norvegicus; experiment: as §2, with “alpha-amylase” for “alpha- glucosidase”, “2590 + 199.74)” for “3063 +/- 149.2)”; format: functional
[9] = Toxicity against STZ-induced diabetic Wistar rat model assessed as body weight loss at 10 mg/kg, po measured on day 14; format: organism-based; conditions: in vivo, 336 h, time 14 day
Method in brief: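 STZ given on day 1; oral treatment started day 14, with vehicle 0.5% CMC in controls. Six groups: normal, vehicle, STZ, STZ + two test compounds, STZ + pioglitazone. Blood glucose (tail puncture, glucometer) and body weight recorded on days 1, 4, 14 and 35. One-way ANOVA.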

[10] = Toxicity against STZ-induced diabetic Wistar rat model assessed as body weight loss in presence of pioglitazone at 10 mg/kg, po measured on day 14; format: organism-based; conditions: in vivo
PANC-1 [11] = experiment: (§3) Anti-diabetic activity against high glucose induced human PANC-1 cells assessed as decrease in glucose induced alpha-glucosidase expression by measuring by measuring minimum fractional index at 5 uM incubated for 23 hrs and measured after 24 hrs by flow cytometric analysis (reference value: 4361 +/- 257.83); format: functional
PANC-1 [12] = experiment: as §3, with “alpha-amylase” for “alpha-glucosidase”, “2887” for “4361”, “95.87)” for “257.83)”; format: functional

| SMILES | IC50 [1] | IC50 [4] | Activity (PANC-1 [2]) | Activity_index (PANC-1 [3]) | further results |
| --- | --- | --- | --- | --- | --- |
| CN(N=O)C(=O)N[C@@H]1[C@@H](O)[C@H](O)[C@@H](CO)O[C@@H]1O [STREPTOZOSIN] | – | – | – | – | Activity_index (Rattus norvegicus [5]): 3762; Activity_index (Rattus norvegicus [6]): 221; Activity_index (Rattus norvegicus [7]): 720; Activity_index (Rattus norvegicus [8]): 230; Activity [9]: Toxic; Activity [10]: Toxic |
| O=C1/C(=C2/SC(=O)N(Cc3cccc([N+](=O)[O-])c3)C2=O)Nc2ccc(Cl)cc21 | 50.8 µM | 53.18 µM | Non-toxic | 3063 | – |
| C[C@H]1O[C@H](O[C@H]2[C@H](O)[C@@H](O)[C@@H](O[C@H]3[C@H](O)[C@@H](O)C(O)O[C@@H]3CO)O[C@@H]2CO)[C@H](O)[C@@H](O)[C@@H]1N[C@H]1C=C(CO)[C@@H](O)[C@H](O)[C@H]1O (some centres undefined) [ACARBOSE] | – | – | – | 149 | Activity index (PANC-1 [11]): 170; Activity index (PANC-1 [12]): 114 |
| O=C1/C(=C2/SC(=O)N(Cc3cccc([N+](=O)[O-])c3)C2=O)Nc2ccccc21 | 44 µM | 58.44 µM | Non-toxic | 3041 | – |
| CCOc1cc(/C=C2\SC(=O)N(Cc3cccc([N+](=O)[O-])c3)C2=O)ccc1OCc1ccc([N+](=O)[O-])cc1 | 93.5 µM | 38.33 µM | Non-toxic | 676 | – |
| CCOc1cc(/C=C2\SC(=O)N(Cc3cccc([N+](=O)[O-])c3)C2=O)ccc1OCc1cccc([N+](=O)[O-])c1 | 64.8 µM | 99.1 µM | Non-toxic | 4225 | – |
| CCOc1cc(/C=C2\SC(=O)N(Cc3cccc([N+](=O)[O-])c3)C2=O)ccc1OS(=O)(=O)c1ccc(C)cc1 | 48.7 µM | 42.24 µM | Non-toxic | 957 | – |

More lines, main results first:

| IC50 [1] | IC50 [4] | SMILES | Activity (PANC-1 [2]) | Activity_index (PANC-1 [3]) | further results |
| --- | --- | --- | --- | --- | --- |
| 126 µM | 96.15 µM | CCOc1cc(/C=C2\SC(=O)N(Cc3cccc([N+](=O)[O-])c3)C2=O)ccc1OCc1ccc(Cl)cc1 | Non-toxic | 4225 | – |
| 55.6 µM | 31.2 µM | CCOc1cc(/C=C2\SC(=O)N(Cc3cccc([N+](=O)[O-])c3)C2=O)ccc1OCc1ccccc1 | Non-toxic | 898 | – |
| 60.1 µM | 46.51 µM | CCOc1cc(/C=C2\SC(=O)N(Cc3cccc([N+](=O)[O-])c3)C2=O)ccc1OCc1ccc(F)cc1 | Non-toxic | 2438 | – |
| 61 µM | 68.76 µM | O=C1/C(=C2/SC(=O)N(Cc3cccc([N+](=O)[O-])c3)C2=O)Nc2ccc(Br)cc21 | Non-toxic | 2982 | – |
| 54.2 µM | 20.31 µM | CCOc1cc(/C=C2\SC(=O)N(Cc3cccc([N+](=O)[O-])c3)C2=O)ccc1OCc1ccc(C)cc1 | Non-toxic | 230 | – |
